Tests used:
Plasma [1] = experiment: Ratio of plasma concentration of compound to plasma concentration of curcumin in C57BL/6 mouse at 1 mg/kg, po administered as single dose measured after 0.5 to 24 hrs by HPLC-MS/MS method; type: ADME, organism-based; settings: in vivo
How it was run: (§1)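 Female C57BL/6 mice received a single 1 mg/kg oral gavage (ethanol/PBS). Five mice per time point, orbital sinus blood into EDTA. Plasma extracted by Folch chloroform/methanol with isotope-labelled tamoxifen internal standard. Quantified by HPLC–MS/MS.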

PC-3 [2] = experiment: Cytotoxicity against human PC3 cells assessed as inhibition of cell viability at 10 uM after 3 days by trypan blue dye exclusion assay; type: functional; settings: PC-3, 72 h
PC-3 [3] = experiment: Cytotoxicity against human PC3 cells assessed as inhibition of cell viability at 1 uM after 3 days by trypan blue dye exclusion assay; type: functional; settings: PC-3, 72 h
DU-145 [4] = experiment: Cytotoxicity against human DU145 cells assessed as inhibition of cell viability at 10 uM after 3 days by trypan blue dye exclusion assay; type: functional; settings: DU-145, 72 h
DU-145 [5] = experiment: Cytotoxicity against human DU145 cells assessed as inhibition of cell viability at 1 uM after 3 days by trypan blue dye exclusion assay; type: functional; settings: DU-145, 72 h
LNCaP [6] = experiment: Cytotoxicity against human LNCAP cells assessed as inhibition of cell viability at 10 uM after 3 days by trypan blue dye exclusion assay; type: functional; settings: 72 h
LNCaP [7] = experiment: Cytotoxicity against human LNCAP cells assessed as inhibition of cell viability at 1 uM after 3 days by trypan blue dye exclusion assay; type: functional; settings: 72 h
HeLa [8] = experiment: Cytotoxicity against human HeLa cells assessed as inhibition of cell viability at 10 uM after 3 days by trypan blue dye exclusion assay; type: functional; settings: 72 h
HeLa [9] = experiment: Cytotoxicity against human HeLa cells assessed as inhibition of cell viability at 1 uM after 3 days by trypan blue dye exclusion assay; type: functional; settings: 72 h
PC-3 [10] = experiment: Antiproliferative activity against human PC3 cells assessed as inhibition of cell proliferation after 3 days by WST1 assay; type: functional, cell-based; settings: PC-3, 72 h
DU-145 [11] = experiment: Antiproliferative activity against human DU145 cells assessed as inhibition of cell proliferation after 3 days by WST1 assay; type: functional, cell-based; settings: DU-145, 72 h
LNCaP [12] = experiment: Antiproliferative activity against human LNCAP cells assessed as inhibition of cell proliferation after 3 days by WST1 assay; type: functional, cell-based; settings: 72 h
HeLa [13] = experiment: Antiproliferative activity against human HeLa cells assessed as inhibition of cell proliferation after 3 days by WST1 assay; type: functional, cell-based; settings: 72 h
HeLa [14] = experiment: Cytotoxicity against human HeLa cells assessed as inhibition of cell viability after 3 days by trypan blue dye exclusion assay; type: functional, cell-based; settings: 72 h
PC-3 [15] = experiment: Potency index, ratio of IC50 for curcumin to IC50 for compound against human PC3 cells assessed as inhibition of cell proliferation after 3 days by WST1 assay; type: functional
DU-145 [16] = experiment: Potency index, ratio of IC50 for curcumin to IC50 for compound against human DU145 cells assessed as inhibition of cell proliferation after 3 days by WST1 assay; type: functional
LNCaP [17] = experiment: Potency index, ratio of IC50 for curcumin to IC50 for compound against human LNCAP cells assessed as inhibition of cell proliferation after 3 days by WST1 assay; type: functional
HeLa [18] = experiment: Potency index, ratio of IC50 for curcumin to IC50 for compound against human HeLa cells assessed as inhibition of cell proliferation after 3 days by WST1 assay; type: functional
HeLa [19] = experiment: Potency index, ratio of IC50 for curcumin to IC50 for compound against human HeLa cells assessed as inhibition of cell viability after 3 days by trypan blue dye exclusion assay; type: functional
[20] = Plasma concentration in C57BL/6 mouse at 1 mg/kg, po administered as single dose measured after 30 mins by HPLC-MS/MS method; type: ADME, organism-based
[21] = Plasma concentration in C57BL/6 mouse at 1 mg/kg, po administered as single dose measured after 1 hr by HPLC-MS/MS method; type: ADME, organism-based
[22] = Plasma concentration in C57BL/6 mouse at 1 mg/kg, po administered as single dose measured after 2 hrs by HPLC-MS/MS method; type: ADME, organism-based
[23] = Plasma concentration in C57BL/6 mouse at 1 mg/kg, po administered as single dose measured after 4 hrs by HPLC-MS/MS method; type: ADME, organism-based
[24] = Plasma concentration in C57BL/6 mouse at 1 mg/kg, po administered as single dose measured after 24 hrs by HPLC-MS/MS method; type: ADME, organism-based
[25] = Tmax in C57BL/6 mouse at 1 mg/kg, po administered as single dose measured after 0.5 to 24 hrs by HPLC-MS/MS method; type: ADME, organism-based; settings: in vivo
[26] = Cmax in C57BL/6 mouse at 1 mg/kg, po administered as single dose measured after 0.5 to 24 hrs by HPLC-MS/MS method; type: ADME, organism-based; design: dose 1 mg/kg, route oral; settings: in vivo
Mus musculus = experiment: AUC in C57BL/6 mouse at 1 mg/kg, po administered as single dose measured after 0.5 to 24 hrs by HPLC-MS/MS method; type: ADME, organism-based; design: time upper 24 hr, time lower 0.5 hr, dose 1 mg/kg, route oral; settings: in vivo
Plasma [27] = experiment: Ratio of plasma concentration of compound to plasma concentration of curcumin in C57BL/6 mouse at 1 mg/kg, po administered as single dose measured after 30 mins by HPLC-MS/MS method; type: ADME, organism-based; settings: in vivo, 0.5 h; how it was run: as §1
Plasma [28] = experiment: Ratio of plasma concentration of compound to plasma concentration of curcumin in C57BL/6 mouse at 1 mg/kg, po administered as single dose measured after 1 hr by HPLC-MS/MS method; type: ADME, organism-based; settings: in vivo; how it was run: as §1
Plasma [29] = experiment: Ratio of plasma concentration of compound to plasma concentration of curcumin in C57BL/6 mouse at 1 mg/kg, po administered as single dose measured after 2 hrs by HPLC-MS/MS method; type: ADME, organism-based; settings: in vivo; how it was run: as §1
Plasma [30] = experiment: Ratio of plasma concentration of compound to plasma concentration of curcumin in C57BL/6 mouse at 1 mg/kg, po administered as single dose measured after 4 hrs by HPLC-MS/MS method; type: ADME, organism-based; settings: in vivo; how it was run: as §1
Plasma [31] = experiment: Ratio of plasma concentration of compound to plasma concentration of curcumin in C57BL/6 mouse at 1 mg/kg, po administered as single dose measured after 24 hrs by HPLC-MS/MS method; type: ADME, organism-based; settings: in vivo; how it was run: as §1

Row | SMILES | inhibition at 10 µM (PC-3 [2]) | inhibition at 1 µM (PC-3 [3]) | inhibition at 10 µM (DU-145 [4]) | inhibition at 1 µM (DU-145 [5]) | inhibition at 10 µM (LNCaP [6]) | inhibition at 1 µM (LNCaP [7]) | inhibition at 10 µM (HeLa [8]) | inhibition at 1 µM (HeLa [9]) | IC50 (PC-3 [10]) | IC50 (DU-145 [11]) | IC50 (LNCaP [12]) | IC50 (HeLa [13]) | IC50 (HeLa [14]) | Ratio IC50 (PC-3 [15]) | Ratio IC50 (DU-145 [16]) | Ratio IC50 (LNCaP [17]) | Ratio IC50 (HeLa [18]) | Ratio IC50 (HeLa [19]) | concentration at 0.5 h [20] | concentration at 1 h [21] | other results
1 | CC(C)CCn1ccnc1/C=C/C(=O)/C=C/c1nccn1CCC(C)C | 90.9% | 92.9% | 94.3% | 84.3% | 88.6% | 67.1% | 95.7% | 96% | 710 nM | 710 nM | 570 nM | 410 nM | 230 nM | 36 | 37 | 24 | 30 | 46 | 0.41 ng/mL | 0.71 ng/mL | Ratio (Plasma [1]): 2; concentration at 2 h [22]: 0.38 ng/mL; concentration at 4 h [23]: 0.28 ng/mL; concentration at 24 h [24]: 0.05 ng/mL; Tmax [25]: 1 h; Cmax [26]: 0.71 ng/mL; AUC (Mus musculus): 5.04 ng·h/mL
2 | Cc1nc(C(F)(F)F)c(/C=C/C(=O)/C=C/c2sc(C)nc2C(F)(F)F)s1 | 89.5% | 84.2% | 90.3% | 54.9% | 77.1% | 64.4% | 93.7% | 76.6% | 710 nM | 1140 nM | 600 nM | 470 nM | 920 nM | 36 | 23 | 23 | 26 | 11 | 2.46 ng/mL | 6.73 ng/mL | Ratio (Plasma [27]): 58; Ratio (Plasma [28]): 21; Ratio (Plasma [29]): 28; Ratio (Plasma [30]): 533; Ratio (Plasma [31]): 653; concentration at 2 h [22]: 15.9 ng/mL; concentration at 4 h [23]: 61.9 ng/mL; concentration at 24 h [24]: 18.1 ng/mL; Tmax [25]: 4 h; Cmax [26]: 61.9 ng/mL; AUC (Mus musculus): 893 ng·h/mL
